E-sel inducer: E-selectin induction in HUVECs, primary screen, imaging, HUVEC, immunofluorescence imaging, single point; P16581; normalized: neutral wells 0, TNF-alpha wells 100; activation, % at 7.58 µM; actives 0.37% (n = 260,000); AID 686992, 2013;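 active = mean E-selectin-positive cell signal at least 10% of the positive control, reached in at least 60% of replicates, without over 20% cell loss; inconclusive = no rule given, readout overlaps actives, possibly toxicity-flagged; inactive = the rest, including those meeting only one limit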
Target sequence (P16581 whole entry, looked up): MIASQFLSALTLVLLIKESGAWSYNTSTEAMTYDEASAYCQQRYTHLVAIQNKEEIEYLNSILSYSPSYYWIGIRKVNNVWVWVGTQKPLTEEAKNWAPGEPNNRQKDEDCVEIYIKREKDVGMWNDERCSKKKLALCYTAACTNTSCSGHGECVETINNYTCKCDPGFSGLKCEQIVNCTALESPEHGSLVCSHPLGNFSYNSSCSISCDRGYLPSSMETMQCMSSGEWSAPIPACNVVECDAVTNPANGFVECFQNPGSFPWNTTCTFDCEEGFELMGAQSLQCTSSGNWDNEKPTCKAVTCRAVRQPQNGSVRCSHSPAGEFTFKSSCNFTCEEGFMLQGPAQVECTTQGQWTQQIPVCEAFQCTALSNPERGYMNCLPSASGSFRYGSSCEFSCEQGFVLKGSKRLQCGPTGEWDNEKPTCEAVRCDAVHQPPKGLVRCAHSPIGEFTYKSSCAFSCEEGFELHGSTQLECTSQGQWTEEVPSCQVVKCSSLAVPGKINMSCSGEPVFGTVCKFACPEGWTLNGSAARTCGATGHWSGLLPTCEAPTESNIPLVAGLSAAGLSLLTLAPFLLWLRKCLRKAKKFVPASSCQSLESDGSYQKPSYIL
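System: HUVEC / Compound: single concentration / Signal: immunofluorescence imaging / Read-out: percent E-selectin-positive cells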
XiGFP reactiv: activators of inactive X chromosome reactivation, primary screen, imaging, XiGFP fibroblasts, GFP high-content imaging, set 2; activation, % at 7.58 µM; actives 0.055% (n = 360,000); XiGFP mouse fibroblasts, % GFP-positive cells imaging, 3 d; cells co-treated with 5-aza-dC sensitizer; scaled so ellipticine positive control = 100%;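 active = mean normalized replicate activation at least 10% and every replicate at or above 10%; inconclusive = only one of the two criteria met; inactive = mean below 10% and not all replicates reach 10%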;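 note: 0% = median of on-plate neutral control wells and 100% = ellipticine 6 µM median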
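Material: SV40-immortalized XiGFP fibroblast cells, line 68-5-11 | Buffer or medium: DMEM containing 5-aza-dC | Dosing: One concentration, pinned | Times: 3 d treatment, 15 min room-temperature fixation | Controls: Ellipticine 6 µM positive control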
S100A4 inh HTS: inhibitors of S100A4-myosin IIA peptide binding, primary screen, biochemical, fluorescence polarization, TAMRA-MyoIIA peptide | Protein S100-A4 (Homo sapiens), P26447 | actives 0.14% (n = 360,000) | inhibition, % at 10.7 µM | AID 652163, 2013;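 active = mean inhibition of at least 70% across replicates, with every replicate also reaching that level; inconclusive = mean inhibition reaches 70% but some replicates fall short; inactive = mean inhibition below 70%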
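Compound dosing: one dose per compound; test system: human S100A4 monomer with TAMRA-labelled myosin IIA peptide; probe or stimulus: TAMRA-labelled myosin IIA heavy-chain peptide probe, 5 nM; medium: HEPES buffer with Ca2+, pH 7.2; schedule: 5 min incubation before reading; benchmarks: neutral control DMSO, positive control TFP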
DENV2 CPE rescue: inhibitors of DENV2 cytopathic effect, primary screen, cell-based, plate reader, single concentration. CPE inhibition, % at 9.99 µM. AID 651640, 2012. DENV2-infected cells, cytopathic effect rescue. actives 1.7% (n = 350,000); in the data active = CPE inhibition above about 20%, passing the limit was not always enough; inconclusive = no clear call, values can overlap the other calls; tested in BHK-21 cells;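 note: 0% = median of neutral control wells and 100% = median of positive control wells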
An asterisk follows results filed as active. Shown are actives, neighbours in structure and some others; about 2% of the full set was active somewhere.

`C[C@@H]1CN([C@H](C)CO)C(=O)c2cc(NC(=O)NC3CCCCC3)ccc2O[C@H]1CN(C)C(=O)Nc1ccc(F)cc1` gave E-sel inducer 3.7, XiGFP reactiv -1.2, S100A4 inh HTS -0.1 and DENV2 CPE rescue 2.4.
`O=c1[nH]c(-c2ccccn2)nc(C(F)(F)F)c1Br` gave XiGFP reactiv 0.0, S100A4 inh HTS -5.5 and DENV2 CPE rescue 0.4.
`Cc1ccc(CNC(=O)CCS(=O)(=O)c2cc3c(cc2Cl)NC(=O)CO3)cc1` gave E-sel inducer -0.4, XiGFP reactiv 0.0, S100A4 inh HTS 2.1 and DENV2 CPE rescue 15.7.
For Cc1ccc(C(=O)c2c3ccc([N+](=O)[O-])cc3[n+]([O-])n2CCCN)cc1 the results were E-sel inducer 0.1, XiGFP reactiv 0.1, S100A4 inh HTS -2.8 and DENV2 CPE rescue 20.7*.
Screening C/C=C\C(=O)Nc1cccc(C2=NOC3(C2)C[C@@H](C(N)=O)N(C(=O)c2ccc(Cl)cc2)C3)c1 (stereo partly drawn) returned E-sel inducer -0.3, XiGFP reactiv -0.3, S100A4 inh HTS 0.3 and DENV2 CPE rescue -7.0.
Screening CC(C)(C)c1ccc(C2(C)NC(=O)NC2=O)cc1 (stereo not drawn) returned E-sel inducer -0.2, XiGFP reactiv 0.1, S100A4 inh HTS -8.7 and DENV2 CPE rescue 0.7.
For COc1cc(/C=N/NC(=O)NC23CC4CC(CC(C4)C2)C3)ccc1OCC(N)=O the results were E-sel inducer -0.1, XiGFP reactiv 0.0, S100A4 inh HTS -1.8 and DENV2 CPE rescue -3.8.
COc1cccc(CN2CC(C(=O)N(C)CCc3ccccc3)CCC2=O)c1 (stereo not drawn) was read as XiGFP reactiv 0.0, S100A4 inh HTS -1.3 and DENV2 CPE rescue 2.1.
CCN(CC)CCn1c(=N)n(CC(O)c2ccco2)c2ccccc21 (stereo not drawn) was read as E-sel inducer -0.3, XiGFP reactiv 0.1, S100A4 inh HTS 1.4 and DENV2 CPE rescue 3.3.
COc1ccc(S(=O)(=O)Nc2ccc3c(c2)C(=O)N([C@@H](C)CO)C[C@H](C)[C@@H](CN(C)C(=O)Nc2cccc4ccccc24)OCCCC[C@@H](C)O3)cc1 was read as E-sel inducer -0.2, XiGFP reactiv -0.9, S100A4 inh HTS -4.2 and DENV2 CPE rescue 25.7*.
COc1cccc(C(=O)N2CCOCC2)c1 was read as E-sel inducer 0.0, XiGFP reactiv 0.0, S100A4 inh HTS 4.2 and DENV2 CPE rescue 32.5*.
`COc1cccc(S(=O)(=O)N2C[C@@H](O)COC[C@@H]3O[C@@H](CC(=O)N4CCOCC4)CC[C@H]32)c1` gave E-sel inducer 0.2, XiGFP reactiv 0.2, S100A4 inh HTS 5.9 and DENV2 CPE rescue -2.5.
`CC(C)N1CCN(Cc2nc(-c3ccccc3)cs2)CC1CCO` (stereo not drawn) gave XiGFP reactiv 0.0.
`C[C@@H]1CCCCO[C@@H](CN(C)S(C)(=O)=O)[C@H](C)CN([C@@H](C)CO)C(=O)c2cc(NC(=O)Cc3ccccc3)ccc2O1` gave E-sel inducer -0.3, XiGFP reactiv -0.7, S100A4 inh HTS 3.9 and DENV2 CPE rescue 51.7*.
CO[C@@H]1CN(C)C(=O)c2ccc(NC(=O)C3CCOCC3)cc2OC[C@@H](C)N(CC2CCCCC2)C[C@H]1C was read as E-sel inducer 0.6, XiGFP reactiv -0.4, S100A4 inh HTS -7.8 and DENV2 CPE rescue 53.7*.
CC(=O)N1CCCc2cc(S(=O)(=O)NC(C(=O)NC3CCCCC3)C(C)C)ccc21 (stereo not drawn) was read as E-sel inducer 4.3, XiGFP reactiv -0.1, S100A4 inh HTS -14.6 and DENV2 CPE rescue 0.0.
Screening Cc1ccccc1CN1C(=O)CN(S(C)(=O)=O)CC1(C)C(=O)NCc1ccccc1 (stereo not drawn) returned E-sel inducer -0.2, XiGFP reactiv 0.1, S100A4 inh HTS -2.9 and DENV2 CPE rescue 22.3*.
COCC(=O)N1[C@@H]2CN(C(=O)C3CC3)c3ccccc3[C@@H]2[C@@H]1CO was read as E-sel inducer -0.3, XiGFP reactiv 0.0, S100A4 inh HTS 4.2 and DENV2 CPE rescue 14.1.
For CCN(CC(=O)Nc1c(F)cccc1F)C(=O)C1CCN(S(=O)(=O)c2ccc(F)cc2)CC1 the results were XiGFP reactiv 0.0, S100A4 inh HTS 0.8 and DENV2 CPE rescue 28.4*.
Screening O=C(O)c1ccc(N=NN2CCCCCC2)cc1 returned E-sel inducer -0.3, XiGFP reactiv 0.0, S100A4 inh HTS 4.3 and DENV2 CPE rescue 111.8*.
Screening O=C(NCCOc1ccccc1)C1CCC(=O)N(CCCN2CCOCC2)C1 (stereo not drawn) returned E-sel inducer 0.5, XiGFP reactiv 0.0, S100A4 inh HTS -4.9 and DENV2 CPE rescue -5.0.
`COc1ccccc1-c1ccc2c(c1)O[C@@H](CN(C)C(=O)c1ccncc1)[C@@H](C)CN([C@@H](C)CO)S2(=O)=O` gave E-sel inducer -0.2, XiGFP reactiv 0.8, S100A4 inh HTS 6.3 and DENV2 CPE rescue -4.0.
For CCc1c(-c2ccccc2F)ncn1Cc1cccc(-c2ccccc2)c1 the results were E-sel inducer 0.6, S100A4 inh HTS -2.7 and DENV2 CPE rescue 59.3*.
`Cc1ccc(C)c(OCCCCN2CCCCC2)c1` gave XiGFP reactiv 0.1, S100A4 inh HTS 5.7 and DENV2 CPE rescue 55.2*.
O=S1(=O)CCO[C@H]2Cc3ccccc3[C@H]2N1Cc1cccc(Cl)c1 was read as E-sel inducer -0.1, XiGFP reactiv 0.0, S100A4 inh HTS -4.5 and DENV2 CPE rescue inconclusive.
`C[C@@H]1CCCCO[C@@H](CN(C)S(=O)(=O)c2ccc(Cl)cc2)[C@@H](C)CN([C@H](C)CO)C(=O)c2cc(NS(C)(=O)=O)ccc2O1` gave E-sel inducer -0.1, XiGFP reactiv -0.2, S100A4 inh HTS 1.3 and DENV2 CPE rescue 21.6*.
Screening COc1ccc(NC(=O)Nc2ccc3c(c2)C(=O)N([C@@H](C)CO)C[C@@H](C)[C@@H](CN(C)S(=O)(=O)c2ccccc2)OCCCC[C@@H](C)O3)cc1 returned XiGFP reactiv 0.0, S100A4 inh HTS -2.0 and DENV2 CPE rescue 66.4*.
Screening COc1ccccc1C#Cc1ccc2c(c1)[C@H]1[C@H](CCN1C(=O)c1ccc(F)cc1)[C@@H](CO)N2 returned E-sel inducer 0.2, XiGFP reactiv 0.1, S100A4 inh HTS -0.2 and DENV2 CPE rescue 54.0*.
Screening COC/C=C/C1=CC2=CC(=O)C(C)(OC(=O)c3cnc4ccccc4n3)C(=O)C2=CN1CCOC (stereo not drawn) returned E-sel inducer 0.2, XiGFP reactiv 0.0, S100A4 inh HTS 9.5 and DENV2 CPE rescue -2.8.
For O=C1OC(=O)c2c(Br)c(Br)c(Br)c(Br)c21 the results were S100A4 inh HTS 8.8 and DENV2 CPE rescue 38.9*.
`COc1ccc(OCCOC(=O)CN2C(=O)NC3(CCCC3)C2=O)cc1` gave XiGFP reactiv 0.0, S100A4 inh HTS -0.7 and DENV2 CPE rescue inconclusive.
O=C(COC(=O)c1ccc(-n2cnnn2)cc1)c1ccc(Br)cc1 was read as E-sel inducer 27.0*, XiGFP reactiv -0.1, S100A4 inh HTS -3.4 and DENV2 CPE rescue -3.9.
